Compounds with a hit are over-represented: about 3.9% of the library has one in this group of screens.
tim10-1 inh: growth inhibitors of tim10-1 mutant yeast, primary screen, luminescence, uHTS; AID 463190, 2010; S. cerevisiae tim10-1 ts strain growth, BacTiter-Glo, 24 h; inhibition, % at 20 µM; hit rate 2.2% among 330,000;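 active = inhibition of at least 40%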;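 also: mutant grown at 25 °C; 0% = DMSO wells with yeast and 100% = wells holding no yeast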
UPR CHOP act: activators of apoptotic CHOP UPR arm, primary screen, cell-based, CHO-CHOP luciferase reporter, luminescence, uHTS; UPR activation; percent of tunicamycin response over DMSO baseline; activation, % at 10 µM; hit rate 0.34% among 330,000; AID 449763, 2010;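 active = at 10 µM dose, activation of 40% or more, normalized to positive control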;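 also: 100% = tunicamycin at 10 µg/mL and 0% = DMSO alone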
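Assay system: CHO-CHOP cells, stable luciferase reporter of PERK-eIF2a-CHOP signalling / Buffer or medium: F12 plus 10% serum / Compound dosing: one dose, 10 µM in 0.5% DMSO / Times: 6 h compound treatment, 37 °C / Technique: luciferase luminescence / Read-out: % reporter activation, DMSO baseline versus tunicamycin full activation / Benchmarks: tunicamycin and DMSO controls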
XBP1 UPR activ: activators of adaptive XBP1 UPR arm, primary screen, cell-based, CHO-XBP1 luciferase reporter, luminescence, uHTS. hit rate 0.33% among 330,000. IRE1-XBP1 UPR activation; percent of tunicamycin response, DMSO as zero. activation, % at 20 µM;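 active = versus positive control, 20 µM dose yields 30% or more activation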;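 also: 100% = tunicamycin at 10 µg/mL and 0% = DMSO only wells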
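Test system: CHO-XBP1 luciferase reporter cells | Buffer or medium: Serum-containing F12 medium, 10% FBS | Schedule: 6 h compound exposure at 37 °C, 5% CO2 | Detection: Steady-Glo luciferase glow luminescence, 10 min after reagent addition | Read-out basis: Activation, % of tunicamycin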
tim23-1 inh: growth inhibitors of tim23-1 mutant yeast, primary screen, luminescence, uHTS; S. cerevisiae tim23-1 growth, BacTiter-Glo luminescence, 24 h; inhibition, % at 20 µM; hit rate 1.3% among 330,000; AID 463212, 2010;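 active = growth inhibition of the mutant yeast at or above 50%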;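 also: temperature-sensitive mutant grown at 25 °C; plate controls were DMSO-treated mutant yeast for no effect and medium wells lacking yeast for full effect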
TIM10 inh: growth inhibitors of isogenic TIM10 control yeast, primary screen, counter-screen for tim10-1 yeast inhibitor project, luminescence, uHTS. AID 463195, 2010. inhibition, % at 10 µM. hit rate 1.4% among 330,000. S. cerevisiae TIM10 strain growth, BacTiter-Glo luminescence, 24 h;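 active = inhibition of 40% or more at the single tested concentration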;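 also: wild-type TIM10 isogenic control strain grown at permissive 25 °C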
tim10-1 confirm: growth inhibitors of tim10-1 mutant yeast, confirmation, single concentration, luminescence, S. cerevisiae; shares compounds with tim10-1 inh; S. cerevisiae tim10-1 ts strain growth, BacTiter-Glo, 24 h; inhibition, % at 20 µM; hit rate 56% among 7,400; AID 463213, 2010;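 active = inhibition of yeast growth at or above a set limit in either of two repeat tests at 20 µM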;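 also: tim10-1 mutant grown at permissive 25 °C to find synthetic lethal compounds; 0% = DMSO yeast wells and 100% = medium wells without yeast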
Numbers without * were called inactive; x = no result given.

SMILES	tim10-1 inh	UPR CHOP act	XBP1 UPR activ	tim23-1 inh	TIM10 inh	tim10-1 confirm
O=[N+]([O-])c1cccc(-c2nn(-c3ccccc3)cc2CO)c1	40*	0	-2	42	0	41*
O=C(c1cn(-c2ccccc2)nc1-c1cccc([N+](=O)[O-])c1)N1CCCCC1	48*	-1	0	35	24	34*
CC1CCCCC1NC(=O)c1cccc(NC2=NC3CS(=O)(=O)CC3S2)c1 (configuration not stated)	8	0	0	9	5	x
CCN1C(=O)C(CC(=O)Nc2ccc(OC)cc2)N(CCc2ccc(OC)cc2)C1=S (configuration not stated)	47*	-1	-4	48	5	32*
COc1ccccc1-c1ccc2nnc(SC)n2n1	21	1	1	10	-8	x
CCOC(=O)CSc1nc(=O)n2cccc(C)c2n1	-11	0	-3	-11	4	x
Cc1cccc2sc(NC(=O)C3c4ccccc4Oc4ccccc43)nc12	41*	-1	0	36	33	33*
O=C(NCc1ccc2c(c1)OCO2)c1nc(S(=O)(=O)Cc2ccccc2)ncc1Cl	55*	11	-6	43	39	26
CN(C(=O)c1nn(C)c2c1CSc1ccccc1-2)c1ccccc1Cl	41*	2	0	41	12	6
CO/N=C/c1ccc(Oc2ccc([N+](=O)[O-])cc2[N+](=O)[O-])c(OC)c1	44*	0	-1	41	7	34*
CN(CC(=O)Nc1ccc(S(=O)(=O)N2CCCC2)cc1)Cc1ccc(Cl)cc1Cl	46*	0	-1	33	3	22
Cc1ccn2cc(-c3cccc(S(=O)(=O)N4CCCCC4)c3)nc2c1	48*	2	0	38	25	20
O=S(=O)(c1ccccc1)N1CCN(Cc2ccccc2C(F)(F)F)CC1	40*	-1	-2	20	12	6
O=C(Nc1nc2c(Cl)cccc2s1)C1CC1	56*	2	3	46	-18	-10
Cc1ccc(CS(=O)(=O)CCC(=O)NCc2ccccc2Cl)cc1	-18	-1	-6	1	-2	x
Cn1nc(C(F)(F)F)c(C(=O)Nc2ccc(F)cc2F)c1Sc1cccc(C(F)(F)F)c1	39	-1	-4	21	23	x
C/C(=N\NC1=NCCN1)c1ccc(N)c([N+](=O)[O-])c1	19	2	2	0	12	x
CCOC(=O)C1=C(C)NC(=S)NC1c1ccc(OCC(=O)N2CCCCCC2)cc1 (configuration not stated)	6	-1	-3	1	-13	x
Cc1ccc(-n2cc(-c3ccc([N+](=O)[O-])cc3)[nH]c2=S)c(C)c1	46*	5	0	44	40	35*
O=C(CCNS(=O)(=O)c1ccc(OC(F)(F)F)cc1)NC1CC1	15	-2	-3	10	3	x
COc1ccc(CCNC(=S)Nc2cc(C)ccc2C)cc1	20	1	-4	41	1	x
CC(C)Oc1ccc(Cl)cc1Nc1nc(NCCO)nc(N2CCCC2)n1	41*	1	5	40	14	8
COc1cc(OC)c(NC(=O)Cn2cnc3sc(C)c(S(=O)(=O)N4CCOCC4)c3c2=O)cc1Cl	8	3	1	12	9	x
COc1cc(Br)cc(/C=N/NC(=O)Cc2ccccc2)c1O	3	0	-2	37	29	x
CCOP(=O)(OCC)/C(C#N)=C/c1ccc(-c2ccc(F)cc2F)o1	47*	1	2	34	9	32*
SMILES	tim10-1 inh	UPR CHOP act	XBP1 UPR activ	tim23-1 inh	TIM10 inh	tim10-1 confirm
Oc1oc(-c2ccccc2)nc1/C=N/c1nccs1	17	1	-1	-1	11	x
O=C(Nc1cccc(Cl)c1)N1N=CCC1c1ccccc1 (configuration not stated)	48*	0	0	39	26	47*
COC(=O)c1ccc(/C=C/c2ccc3cccc(OC(C)=O)c3n2)cc1	40	4	-2	19	20	24
COc1cc(CNc2cccc3[nH]c(C(F)(F)F)nc23)cc(OC)c1	42*	2	-3	39	15	19
CCOc1ccc(CCNC(=O)C(C)N2C(=O)CC(C)(C)Sc3ccccc32)cc1 (configuration not stated)	42*	-2	-1	39	12	25
CCCCCc1nnc(NC(=O)C2COc3ccccc3O2)s1 (configuration not stated)	46*	5	1	50	21	40*
Cc1ccccc1N1CCN(S(=O)(=O)c2nnc(NC(=O)c3ccco3)s2)CC1	46*	2	-2	35	31	9
N/C(=N\OC(=O)c1cccc(Cl)c1)c1ccncc1	42*	3	7	22	20	30*
CC1(C)Cc2c(sc(NC(=O)C(=O)N3CCCC3)c2C#N)CO1	41*	2	1	27	15	9
COC(=O)/C=C/c1cc(F)ccc1S(=O)(=O)NC(C)(C)C	19	1	0	19	11	x
CC(C)c1ccc(C(CC(=O)O)NC(=O)c2cccs2)cc1 (configuration not stated)	10	-1	1	7	-6	x
Cc1ccc(C)c(N2CCN(C(=O)c3ccc4nc(-c5ccco5)c(-c5ccco5)nc4c3)CC2)c1	44*	1	-3	2	5	37*
CCC1CCCCN1c1nc(-c2cccc(OC)c2O)nc2ccccc12 (configuration not stated)	22	1	-2	21	8	x
CC1CCCCC12NC(=O)N(CC(=O)N1CCN(S(=O)(=O)/C=C/c3ccccc3)CC1)C2=O (configuration not stated)	-3	-1	-2	-4	8	x
Clc1ccc(-c2nc3cnccn3c2NC2CCCC2)cc1	50*	0	0	30	23	23
COc1c(OC(C)=O)ccc(/C=C/c2ccc3ccccc3n2)c1[N+](=O)[O-]	48*	5	6	48	40	32*
CC(C)(C)c1cc(CCC(=O)NNC(=S)NC(=O)c2ccccc2)cc(C(C)(C)C)c1O	46*	20	23	28	25	31*
CCn1c(SCc2cccc(C)c2)nnc1-c1ccccc1	47*	1	2	37	29	29

Compound activity as filed in PubChem.
